Assay results reported in ChEMBL document CHEMBL4680191, “Discovery of novel akt1 inhibitor induces autophagy associated death in hepatocellular carcinoma cells” (Eur J Med Chem, 2020).
Calls of active or inactive are those of the source. The rule behind the calls is not given here.

Assays:
[1] = test system: Huh-7; assay: Antitumour activity against human Huh-7 cells xenografted in nude mouse assessed as decrease in p62/SQSTMI at 20 to 50 mg/kg, ip up to 15 days by immunohistochemical analysis; format: functional, organism-based; conditions: dose 20-50 mg/kg, time day <=15
In short: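 Tumors came from Huh-7 xenografted nude mice dosed intraperitoneally at 25 or 50 mg/Kg for 15 days. For IHC, sections underwent microwave antigen retrieval (EDTA pH 8.0 or citrate pH 6.0), then primary antibody at 37 °C for 30-40 min. HRP polymer/secondary was applied for 30 min, with DAB development and control IgG.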

[2] = test system: Huh-7; assay: Induction of apoptosis in human Huh-7 cells assessed as upregulation of cleaved caspase-3 protein expression at 0.1 to 0.2 uM by Western blot analysis; format: functional, cell-based; conditions: dose 0.1-0.2 µM
In short: (§1)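 Huh-7 cells were treated with or without compound. Total protein extracts were separated by SDS-PAGE and transferred to PVDF. Membranes were probed with primary antibodies, then HRP-conjugated secondary antibody (1:10,000), and detected by enhanced chemiluminescence.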

[3] = test system: Hep 3B2; assay: Cytotoxicity against human Hep3B cells assessed as reduction in cell viability by MTT assay; format: functional, cell-based
In short: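 Hepatoma cells were grown in DMEM with 10% FBS and streptomycin, then treated with compounds. Viability was read by MTT.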

[4] = test system: Huh-7; assay: Induction of autophagosome in human Huh-7 harboring GFP-LC3 cells at 0.2 uM in presence of Baf-A1 by fluorescence microscopic analysis; format: functional, cell-based
[5] = test system: Huh-7; assay: Induction of apoptosis in human Huh-7 cells assessed as viable cells at 0.2 uM by Annexin V/propidium iodide staining based flow cytometric analysis (reference value: 94.83%); format: functional; conditions: read-out: Activity
[6] = test system: Huh-7; assay: Induction of autophagosome in human Huh-7 harboring GFP-LC3 cells at 0.2 uM in presence of 3-MA by fluorescence microscopic analysis; format: functional, cell-based
[7] = test system: Huh-7; assay: Induction of autophagy in human Huh-7 cells assessed as reduction in cathepsin D activity at 0.2 uM in presence of 3-MA; format: functional, cell-based
[8] = test system: Huh-7; assay: Induction of autophagy in human Huh-7 cells assessed as reduction in cell viability up to 72 hrs in presence of Baf-A1 by MTT assay; format: functional, cell-based; conditions: time hrs <=72
[9] = test system: Huh-7; assay: Induction of autophagy in human Huh-7 cells assessed as reduction in cathepsin D activity at 0.2 uM in presence of Baf-A1; format: functional, cell-based
[10] = test system: Huh-7; assay: Induction of apoptosis in human Huh-7 cells assessed as reduction in Bcl-2 expression at 0.1 to 0.2 uM Western blot analysis; format: functional, cell-based; conditions: dose 0.1-0.2 µM; in short: as §1
[11] = test system: Huh-7; assay: Induction of autophagy in human Huh-7 cells assessed as reduction in cell viability up to 72 hrs in presence of 3-MA by MTT assay; format: functional, cell-based; conditions: time hrs <=72
[12] = Inhibition of full length human Akt1 […] mutant using GRPRTSSFAEGKK as substrate incubated for 40 mins by scintillation counting method
In short: (§2)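 Eurofins KinaseProfiler enzymatic assay on human Akt isoforms. IC50 values are the mean of at least three independent replicates ± standard deviation.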

[13] = molecular target: RAC-gamma serine/threonine-protein kinase (Homo sapiens, UniProt Q9Y243, S472D); assay: Inhibition of full length human Akt3 S472D mutant using GRPRTSSFAEGKK as substrate incubated for 40 mins by scintillation counting method; in short: as §2
RAC-gamma serine/threonine-protein kinase, sequence (Q9Y243 2-479 S472D limits assumed): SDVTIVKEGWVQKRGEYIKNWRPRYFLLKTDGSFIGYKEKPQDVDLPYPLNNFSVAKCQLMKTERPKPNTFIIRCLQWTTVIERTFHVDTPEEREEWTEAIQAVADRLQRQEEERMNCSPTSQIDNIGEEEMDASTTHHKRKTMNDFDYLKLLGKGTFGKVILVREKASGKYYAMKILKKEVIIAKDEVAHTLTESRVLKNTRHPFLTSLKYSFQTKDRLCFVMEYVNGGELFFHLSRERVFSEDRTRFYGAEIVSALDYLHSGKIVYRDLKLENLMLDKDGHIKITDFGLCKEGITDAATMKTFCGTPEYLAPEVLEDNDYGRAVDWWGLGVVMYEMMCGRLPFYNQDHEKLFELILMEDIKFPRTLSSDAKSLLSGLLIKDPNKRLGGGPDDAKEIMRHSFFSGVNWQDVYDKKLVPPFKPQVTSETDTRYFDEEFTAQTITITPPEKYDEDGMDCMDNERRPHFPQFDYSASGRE

[14] = test system: Huh-7; assay: Induction of apoptosis in human Huh-7 cells assessed as upregulation of cytochromeC protein expression at 0.1 to 0.2 uM by Western blot analysis; format: functional, cell-based; conditions: dose 0.1-0.2 µM; in short: as §1
[15] = test system: Huh-7; assay: Induction of apoptosis in human Huh-7 cells assessed as necrotic cells at 0.1 uM by Annexin V/propidium iodide staining based flow cytometric analysis (reference value: 0.59%); format: functional
[16] = test system: RAC-beta serine/threonine-protein kinase (Homo sapiens), P31751 [S474D]; assay: Inhibition of full length human Akt2 S474D mutant assessed as remaining activity at 1 uM using GRPRTSSFAEGKK as substrate incubated for 40 mins by scintillation counting method relative to control
RAC-beta serine/threonine-protein kinase (Homo sapiens), P31751 [S474D], sequence (P31751 whole entry S474D): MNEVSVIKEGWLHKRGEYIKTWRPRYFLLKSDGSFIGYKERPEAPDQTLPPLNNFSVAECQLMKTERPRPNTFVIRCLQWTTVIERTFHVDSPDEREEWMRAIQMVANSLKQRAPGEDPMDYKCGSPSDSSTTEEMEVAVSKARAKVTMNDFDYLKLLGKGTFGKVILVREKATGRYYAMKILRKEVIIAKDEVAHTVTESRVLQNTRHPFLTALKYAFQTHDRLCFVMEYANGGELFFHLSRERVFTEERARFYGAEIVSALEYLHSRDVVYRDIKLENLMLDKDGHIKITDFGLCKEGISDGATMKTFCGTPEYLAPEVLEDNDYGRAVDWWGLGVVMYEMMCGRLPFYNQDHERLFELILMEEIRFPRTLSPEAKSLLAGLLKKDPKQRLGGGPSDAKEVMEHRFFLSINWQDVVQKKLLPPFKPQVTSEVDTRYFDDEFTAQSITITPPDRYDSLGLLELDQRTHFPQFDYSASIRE
In short: (§3)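 Eurofins KinaseProfiler kinase assay on human Akt1, Akt2 and Akt3. Compounds were tested at 1 µM. Residual kinase activity is reported as % of control.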

[17] = test system: Huh-7; assay: Induction of apoptosis in human Huh-7 cells assessed as early apoptotic cells at 0.2 uM by Annexin V/propidium iodide staining based flow cytometric analysis (reference value: 1.43%); format: functional
[18] = test system: Huh-7; assay: Antitumour activity against human Huh-7 cells xenografted in nude mouse assessed as reduction in tumour growth at […], ip up to 15 days; format: functional, organism-based; conditions: time day <=15
In short: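 Nude mice bearing subcutaneous Huh-7 xenografts received 25 or 50 mg/Kg compound intraperitoneally. Tumor volume was followed from day 1 to day 15, with excised tumors weighed at the end. Body weight was also monitored.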

[19] = test system: Huh-7; assay: Induction of autophagy in human Huh-7 cells assessed as increase in LC3-2 protein expression at 0.1 to 0.2 uM by Western blot analysis; format: functional, cell-based; conditions: dose 0.1-0.2 µM; in short: as §1
[20] = test system: Huh-7; assay: Induction of apoptosis in human Huh-7 cells by Annexin V/propidium iodide staining based flow cytometric analysis; format: functional, cell-based; conditions: dose 0.1-0.2 µM
[21] = test system: Huh-7; assay: Induction of autophagy in human Huh-7 cells harboring GFP-LC3 assessed as increase in number of the autophagosome puncta at 0.2 uM after 6 hrs; format: functional, cell-based
In short: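 GFP-LC3-transfected cells were exposed to saline or compound for 6 h, then fixed with paraformaldehyde. Autophagosome puncta were scored by fluorescence of accumulated GFP-LC3.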

[22] = Effect on total AKT protein level in human Huh-7 cells at 0.1 to 0.2 uM by Western blot analysis; format: ADME, cell-based; conditions: huh-7, 0.2 µM, dose 0.1-0.2 µM; in short: as §1
[23] = organism: Homo sapiens; assay: Inhibition of full length human Akt1 […] mutant assessed as remaining activity at 1 uM using GRPRTSSFAEGKK as substrate incubated for 40 mins by scintillation counting method relative to control; in short: as §3
[24] = test system: Huh-7; assay: Induction of autophagy in human Huh-7 cells assessed as decrease in m-TOR phosphorylation at 0.1 to 0.2 uM by Western blot analysis; format: functional, cell-based; conditions: dose 0.1-0.2 µM; in short: as §1
[25] = test system: Huh-7; assay: Induction of autophagy flux arrest in human Huh-7 cells assessed as reduction in LC3 at 0.2 uM by immunofluorescence staining based assay; format: functional, cell-based
In short: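 Huh-7 cells with or without 0.2 µM compound were immunofluorescently co-stained for LC3 (autophagosome) and LAMP1 (lysosome). Co-localization was assessed by fluorescence imaging.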

Q: With `O=C(C(CNC1CCCC1)c1ccc(Cl)cc1)N1CCN(c2ncnc3sc4c(c23)CCC4)CC1` (stereo not given) as the compound, how does the Activity [1] read?
A: Its Activity is “Active”.

Q: And the Activity [2]?
A: The Activity was “Active”.

Q: What about the IC50 [3] of the same compound?
A: Its IC50 is 131 nM.

Q: And the Activity [4]?
A: The Activity was “Active”.

Q: What about the viability at 0.2 µM [5] of the same compound?
A: The viability at 0.2 µM was 80.8%.

Q: What about the Activity [6] of the same compound?
A: The Activity was “inactive”.

Q: And the Activity [7]?
A: Its Activity is “inactive”.

Q: What about the Activity [8] of the same compound?
A: The Activity was “Active”.

Q: And the Activity [9]?
A: The Activity was “Active”.

Q: And the Activity [10]?
A: Its Activity is “Active”.

Q: What about the Activity [11] of the same compound?
A: Its Activity is “inactive”.

Q: What about the IC50 [12] of the same compound?
A: Its IC50 is 34 nM.

Q: And the IC50 [13]?
A: The IC50 was 129 nM.

Q: And the Activity [14]?
A: Its Activity is “Active”.

Q: What about the Activity [15] of the same compound?
A: Its Activity is 2.69%.

Q: And the Activity [16]?
A: Its Activity is 63%.

Q: And the Activity [17]?
A: The Activity was 7.1%.

Q: And the Activity [18]?
A: The Activity was “Active”.

Q: And the Activity [19]?
A: Its Activity is “Active”.

Q: And the Activity [20]?
A: Its Activity is “Dose-dependent effect”.

Q: And the Activity [21]?
A: The Activity was “Active”.

Q: What about the Activity [22] of the same compound?
A: Its Activity is “Non-Toxic”.

Q: And the Activity [23]?
A: The Activity was 1%.

Q: And the Activity [24]?
A: Its Activity is “Active”.

Q: What about the Activity [25] of the same compound?
A: The Activity was “Active”.
